Results on seven molecules are retold here after ChEMBL document CHEMBL1123039, “N-substituted imidazolines and ethylenediamines and their action on alpha- and beta-adrenergic receptors” (1985).

In test [1] the test system is Rattus norvegicus. Nature of the test: The dose required to increase diastolic blood pressure by 50 mmHg in pithed rats after intravenous administration. To be noted: Artery. The class given is functional. Summed up: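 Pithed rat preparation with the right femoral vein cannulated for iv dosing (1 mL/kg). At least 30 min equilibration preceded drugs. Pressor effect was read as the increase in diastolic blood pressure (mmHg), and heart rate was recorded by a pulse-triggered cardiotachometer. Values are mean ± SEM.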

The subject of test [2] is Rattus norvegicus. Nature of the test: Tested for alpha-2 adrenoceptor-Mediated Pressor Response in Pithed Rats; Dose ratio by subsequent administration of antagonist (yohimbine) intravenously at a dose of 1 mg/kg. In kind it is functional. To be noted: route intravenous. Summed up:
(§1)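 Pithed rats; drugs given iv through the cannulated right femoral vein at 1 mL/kg after at least 30 min equilibration. Pressor responses to the agonist were recorded as rises in diastolic blood pressure (mmHg), with and without pretreatment with prazosin (0.1 mg/kg, iv; α1-selective) or yohimbine (1 mg/kg, iv; α2-selective). Shift of the agonist dose-response was expressed as a dose ratio (mean ± SEM).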

The subject of test [3] is Rattus norvegicus. Nature of the test: Tested for alpha1 adrenoceptor-Mediated Pressor Response in Pithed Rats; Dose ratio subsequent administration of antagonist (Prazosin) intravenously at a dose of 0.1 mg/kg. The settings on record: route intravenous. The class given is functional. In outline: as §1
In test [4] the test system is Adrenergic receptor alpha (Rattus norvegicus). Briefly: The selectivity was evaluated against alpha 1 and alpha 2 adrenoceptors.
Test [5] relates to Rattus norvegicus. Nature of the test: Tested for alpha-1 adrenoceptor-Mediated Pressor response in Pithed Rats; Dose ratio subsequent administration of antagonist (Prazosin) intravenously at a dose of 0.1 mg/kg. The settings on record: route intravenous. In kind it is functional. In outline: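 Pithed rats; drugs given iv via the right femoral vein at 1 mL/kg after at least 30 min equilibration. The pressor response is the rise in diastolic blood pressure (mmHg). Agonist pressor responses were measured after α1-selective blockade with prazosin (0.1 mg/kg, iv), and the dose ratio for the pressor response was derived. Values are mean ± SEM.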

In the test on Rattus norvegicus [1], `Cl.Cl.NCCNCCc1ccc(O)c(O)c1` had a median effective dose (ED50) of 0.028 mg/kg. For the same molecule, the figures for the Dose ratio with Rattus norvegicus [2] and in the test on Rattus norvegicus [3] were 5.7 and 1.7, respectively. Moreover, the Selectivity in test [4] amounted to 0.3.

Regarding `Cl.Oc1ccc(CCN2C=NCC2)cc1O`, in the test with Rattus norvegicus [1], the 50% effect level (ED50) was put at a dose of 0.024 mg/kg. In addition, the Dose ratio is reported as 2.1 in the test with Rattus norvegicus [2] and 1.3 in the test on Rattus norvegicus [3]. In test [4], this molecule displayed a Selectivity of 0.7.

For the molecule `Cl.Cl.NCCNCc1ccc(O)c(O)c1`, in the test with Rattus norvegicus [1], the ED50 is 0.305 mg/kg. The Dose ratio stood at 4.4 in the test on Rattus norvegicus [2] and 5.5 in the test with Rattus norvegicus [3]. The molecule also had a Selectivity in test [4] of 1.3.

In turn, `c1ccc(C2CC2)c(OCC2=NCCN2)c1` [CIRAZOLINE] yielded a 50% effective dose (ED50) with Rattus norvegicus [1] of 0.0006 mg/kg.

Turning to `Oc1ccc(CC2=NCCN2)cc1O`, the ED50 with Rattus norvegicus [1] was determined as 0.00035 mg/kg. Moreover, the figures for the Dose ratio in the test on Rattus norvegicus [2] and in the test on Rattus norvegicus [5] were 0.4 and 0.8, respectively. The molecule further came in with a Selectivity in test [4] of 2.

In the test with Rattus norvegicus [1], `Br.Br.CCN1CCc2nc(N)oc2CC1` registered an ED50 of 0.026 mg/kg.

Turning to `Cl.Oc1ccc(CN2C=NCC2)cc1O`, in the test on Rattus norvegicus [1], the 50% effect level (ED50) was put at a dose of 0.035 mg/kg. Besides, the Dose ratio worked out at 2.4 in the test with Rattus norvegicus [2] and 5.3 in the test on Rattus norvegicus [3]. Moreover, in test [4], the Selectivity worked out at 2.2.

A word on the ED50: it is the midpoint of the dose-response relation. Higher therefore signals weaker potency.
